Test results from ChEMBL document CHEMBL3526146, “In vitro and in vivo metabolism and pharmacokinetics of BMS-562086, a potent and orally bioavailable corticotropin-releasing factor-1 receptor antagonist” (Drug Metab Dispos, 2012).

Experiments:
[1] = Drug metabolism in cynomolgus monkey cryopreserved hepatocytes at 25 uM after 3 hrs by LC-MS/MS analysis; assay type: ADME, cell-based, Macaca fascicularis, Hepatocyte
Outline: (§1)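 Mouse, rat, dog, monkey and human hepatocytes (trypan blue viability checked) at 1.0×10^6 cells/ml in Krebs-Henseleit buffer were incubated with 25 µM compound, in duplicate. Conditions were 37°C, 95/5 O2/CO2, orbital shaking, 3 h. 7-Ethoxycoumarin and 7-hydroxycoumarin (100 µM) served as positive controls, with a cell-free negative control. Reactions were quenched with ice-cold acetonitrile, then sonicated and centrifuged; supernatants were analysed by LC/MS/MS.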

[2] = Drug metabolism in human cryopreserved hepatocytes at 25 uM after 3 hrs by LC-MS/MS analysis; assay type: ADME, cell-based, Hepatocyte
Outline: (§2)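 Hepatocytes checked for viability by trypan blue exclusion, then diluted in Krebs-Henseleit buffer to 1.0 × 10^6 cells/ml. Incubated in duplicate with 25 µM compound at 37°C for 3 h on an orbital shaker (80 rpm) under 95/5 O2/CO2. Negative control had no cells. Stopped with ice-cold acetonitrile, sonicated, centrifuged; supernatant analysed by LC/MS/MS.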

[3] = tested on: Liver microsome; assay: Drug metabolism in rat liver microsomes assessed as BMS-572273 metabolite level at 100 uM after 1 hr in presence of NADPH; assay type: ADME
Outline: (§3)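 Liver microsomes (1 mg/ml protein) in 100 mM phosphate buffer with 100 µM test compound. Reaction started by adding NADPH (1 mM), then run at 37°C for 1 h in a shaking water bath, in duplicate. Controls lacked microsomal protein or NADPH; 7-ethoxycoumarin (100 µM) was the positive control. Metabolites identified by LC/MS/MS.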

[4] = tested on: Liver microsome; assay: Drug metabolism in dog liver microsomes at 100 uM after 1 hr in presence of NADPH; assay type: ADME, Canis lupus familiaris; outline: as §3
[5] = tested on: Liver microsome; assay: Detection of compound level in rat liver microsomes treated with 100 uM of BMS-562086 after 1 hr by LC-MS/MS analysis
[6] = Drug metabolism in cynomolgus monkey liver microsomes assessed as DPH-123554 metabolite level at 100 uM after 1 hr in presence of NADPH; assay type: ADME, Macaca fascicularis
Outline: (§4)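 Mouse, rat, dog, monkey and human liver microsomes (1 mg/ml protein) were incubated with 100 µM compound in 100 mM phosphate buffer. Reactions were started with 1 mM NADPH and run 1 h at 37°C in duplicate. Controls lacked protein or NADPH, plus a 7-ethoxycoumarin (100 µM) positive control. Metabolites were identified by LC/MS/MS.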

[7] = Drug metabolism in mouse liver microsomes at 100 uM after 1 hr in presence of NADPH; assay type: ADME; outline: as §3
[8] = Drug metabolism in cynomolgus monkey liver microsomes assessed as DPH-124921 metabolite level at 100 uM after 1 hr in presence of NADPH; assay type: ADME, Macaca fascicularis; outline: as §4
[9] = Drug metabolism in cynomolgus monkey cryopreserved hepatocytes assessed as DPH-124921 metabolite level at 25 uM after 3 hrs by LC-MS/MS analysis; assay type: ADME, cell-based, Macaca fascicularis, Hepatocyte; outline: as §1
[10] = tested on: Liver microsome; assay: Drug metabolism in beagle dog liver microsomes assessed as DPH-123554 metabolite level at 100 uM after 1 hr in presence of NADPH; assay type: ADME, Canis lupus familiaris; outline: as §4
[11] = Drug metabolism in beagle dog hepatocytes assessed as BMS-572273 metabolite level at 25 uM after 3 hrs by LC-MS/MS analysis; assay type: ADME, cell-based, Canis lupus familiaris, Hepatocyte; outline: as §1
[12] = Drug metabolism in rat hepatocytes at 25 uM after 3 hrs by LC-MS/MS analysis; assay type: ADME, cell-based, Hepatocyte; outline: as §2
[13] = Detection of compound level in beagle dog hepatocytes treated with 25 uM of BMS-562086 after 3 hrs by LC-MS/MS analysis; assay type: ADME, cell-based, Canis lupus familiaris, Hepatocyte; outline: as §1
[14] = Drug metabolism in mouse hepatocytes assessed as DPH-123554 metabolite level at 25 uM after 3 hrs by LC-MS/MS analysis; assay type: ADME, cell-based, Hepatocyte; outline: as §2
[15] = tested on: Hepatocyte; assay: Detection of compound level in human cryopreserved hepatocytes treated with 25 uM of BMS-562086 after 3 hrs by LC-MS/MS analysis; assay type: ADME, cell-based; outline: as §1
[16] = tested on: Liver microsome; assay: Drug metabolism in human liver microsomes assessed as DPH-124921 metabolite level at 100 uM after 1 hr in presence of NADPH; assay type: ADME; outline: as §3
[17] = Drug metabolism in beagle dog hepatocytes assessed as DPH-124921 metabolite level at 25 uM after 3 hrs by LC-MS/MS analysis; assay type: ADME, cell-based, Canis lupus familiaris, Hepatocyte; outline: as §1
[18] = tested on: Hepatocyte; assay: Detection of compound level in mouse hepatocytes treated with 25 uM of BMS-562086 after 3 hrs by LC-MS/MS analysis; assay type: ADME, cell-based; outline: as §1
[19] = Drug metabolism in beagle dog hepatocytes assessed as DPH-123554 metabolite level at 25 uM after 3 hrs by LC-MS/MS analysis; assay type: ADME, cell-based, Canis lupus familiaris, Hepatocyte; outline: as §1
[20] = Drug metabolism in mouse hepatocytes assessed as BMS-572273 metabolite level at 25 uM after 3 hrs by LC-MS/MS analysis; assay type: ADME, cell-based, Hepatocyte; outline: as §2
[21] = Drug metabolism in rat hepatocytes assessed as DPH-124921 metabolite level at 25 uM after 3 hrs by LC-MS/MS analysis; assay type: ADME, cell-based, Hepatocyte; outline: as §2
[22] = Drug metabolism in beagle dog hepatocytes at 25 uM after 3 hrs by LC-MS/MS analysis; assay type: ADME, cell-based, Canis lupus familiaris, Hepatocyte; outline: as §1
[23] = tested on: Liver microsome; assay: Drug metabolism in human liver microsomes assessed as BMS-572273 metabolite level at 100 uM after 1 hr in presence of NADPH; assay type: ADME; outline: as §3
[24] = tested on: Liver microsome; assay: Drug metabolism in human liver microsomes at 100 uM after 1 hr in presence of NADPH; assay type: ADME; outline: as §3
[25] = tested on: Liver microsome; assay: Drug metabolism in rat liver microsomes assessed as DPH-123554 metabolite level at 100 uM after 1 hr in presence of NADPH; assay type: ADME; outline: as §3
[26] = Detection of compound level in mouse liver microsomes treated with BMS-562086 by LC-MS/MS analysis
[27] = Detection of compound level in cynomolgus monkey cryopreserved hepatocytes treated with 25 uM of BMS-562086 after 3 hrs by LC-MS/MS analysis; assay type: ADME, cell-based, Macaca fascicularis, Hepatocyte; outline: as §1
[28] = Drug metabolism in cynomolgus monkey cryopreserved hepatocytes assessed as BMS-572273 metabolite level at 25 uM after 3 hrs by LC-MS/MS analysis; assay type: ADME, cell-based, Macaca fascicularis, Hepatocyte; outline: as §1
[29] = Drug metabolism in human cryopreserved hepatocytes assessed as BMS-572273 metabolite level at 25 uM after 3 hrs by LC-MS/MS analysis; assay type: ADME, cell-based, Hepatocyte; outline: as §2
[30] = Detection of compound level in cynomolgus monkey liver microsomes treated with 100 uM of BMS-562086 after 1 hr by LC-MS/MS analysis
[31] = Drug metabolism in mouse hepatocytes assessed as DPH-124921 metabolite level at 25 uM after 3 hrs by LC-MS/MS analysis; assay type: ADME, cell-based, Hepatocyte; outline: as §2
[32] = Drug metabolism in human cryopreserved hepatocytes assessed as DPH-123554 metabolite level at 25 uM after 3 hrs by LC-MS/MS analysis; assay type: ADME, cell-based, Hepatocyte; outline: as §2
[33] = tested on: Liver microsome; assay: Drug metabolism in dog liver microsomes assessed as BMS-572273 metabolite level at 100 uM after 1 hr in presence of NADPH; assay type: ADME, Canis lupus familiaris; outline: as §4
[34] = tested on: Liver microsome; assay: Detection of compound level in beagle dog liver microsomes treated with 100 uM of BMS-562086 after 1 hr by LC-MS/MS analysis

Measured: Drug metabolism

COc1ccc(-c2c(C)nn3c(N)nc(C)nc23)c(C)n1
metabolite_detected: all assays above

COc1ccc(-c2c(C)nn3c(O)nc(C)nc23)c(C)n1
metabolite_detected: all assays above

CC[C@@H](C)Nc1nc(C)nc2c(-c3ccc(O)nc3C)c(C)nn12
metabolite_detected: all assays above
